From ChEMBL document CHEMBL4138104, “Indole carboxylic acid esters of melampomagnolide B are potent anticancer agents against both hematological and solid tumor cells” (Eur J Med Chem, 2017)
pEC50: −log10 of the molar value.

Assays:
Type in all cases: functional
CCRF-CEM = experiment: Growth inhibition of human CCRF-CEM cells incubated for 48 hrs by sulforhodamine B assay
Method in brief: (§1)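 NCI-60 screen. Compounds were dosed at five concentrations spanning 10^-4 to 10^-8 M for 48 h at 37 °C. Cells were TCA-fixed, stained with 0.4% SRB and read at 515 nm against time-zero and vehicle controls. GI50 is the concentration giving a 50% reduction in net protein increase.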

HL-60(TB) = experiment: Growth inhibition of human HL-60(TB) cells incubated for 48 hrs by sulforhodamine B assay; conditions: HL-60, 48 h
Method in brief: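 Performed at NCI's 60-line screen. Cells grown in RPMI with 5% FBS and 2 mM L-glutamine, plated 5,000–40,000 cells/well and incubated 24 h at 37 °C before compound addition. DMSO stocks were diluted in medium with gentamicin, and five concentrations spanning 10^-4 to 10^-8 M were tested. Exposure was 48 h. Cells were fixed with TCA, stained with SRB, and read at 515 nm. GI50 taken from log dose-response curves as 50% reduction in net protein increase versus control.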

K562 = experiment: Growth inhibition of human K562 cells incubated for 48 hrs by sulforhodamine B assay; conditions: K562, 48 h; method in brief: as §1
MOLT-4 = experiment: Growth inhibition of human MOLT4 cells incubated for 48 hrs by sulforhodamine B assay; conditions: MOLT-4, 48 h; method in brief: as §1
RPMI-8226 = experiment: Growth inhibition of human RPMI8226 cells incubated for 48 hrs by sulforhodamine B assay; conditions: RPMI-8226, 48 h; method in brief: as §1
A549 = experiment: Growth inhibition of human A549/ATCC cells incubated for 48 hrs by sulforhodamine B assay; conditions: A549, 48 h; method in brief: as §1
HOP-92 = experiment: Growth inhibition of human HOP92 cells incubated for 48 hrs by sulforhodamine B assay; conditions: HOP-92, 48 h; method in brief: as §1
NCI-H226 = experiment: Growth inhibition of human NCI-H226 cells incubated for 48 hrs by sulforhodamine B assay; conditions: NCI-H226, 48 h; method in brief: as §1
NCI-H23 = experiment: Growth inhibition of human NCI-H23 cells incubated for 48 hrs by sulforhodamine B assay; conditions: NCI-H23, 48 h; method in brief: as §1
NCI-H322M = experiment: Growth inhibition of human NCI-H322M cells incubated for 48 hrs by sulforhodamine B assay; method in brief: as §1
NCI-H460 = experiment: Growth inhibition of human NCI-H460 cells incubated for 48 hrs by sulforhodamine B assay; conditions: NCI-H460, 48 h; method in brief: as §1
HCC 2998 = experiment: Growth inhibition of human HCC2998 cells incubated for 48 hrs by sulforhodamine B assay; conditions: HCC 2998, 48 h; method in brief: as §1
HCT-116 = experiment: Growth inhibition of human HCT116 cells incubated for 48 hrs by sulforhodamine B assay; conditions: HCT-116, 48 h; method in brief: as §1
HCT-15 = experiment: Growth inhibition of human HCT15 cells incubated for 48 hrs by sulforhodamine B assay; conditions: HCT-15, 48 h; method in brief: as §1
HT-29 = experiment: Growth inhibition of human HT-29 cells incubated for 48 hrs by sulforhodamine B assay; conditions: HT-29, 48 h; method in brief: as §1
KM12 = experiment: Growth inhibition of human KM12 cells incubated for 48 hrs by sulforhodamine B assay; conditions: KM12, 48 h; method in brief: as §1
SW-620 = experiment: Growth inhibition of human SW620 cells incubated for 48 hrs by sulforhodamine B assay; conditions: SW-620, 48 h
Method in brief: (§2)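 NCI-60 screen run at NCI. Cells grown in RPMI medium with 5% FBS and 2 mM L-glutamine, plated at 5,000–40,000 cells/well, and preincubated 24 h at 37 °C. Time-zero plates were TCA-fixed. Compounds came from DMSO stocks and were tested at five concentrations from 10^-4 to 10^-8 M for 48 h. Cells were then TCA-fixed, stained with 0.4% SRB, and OD read at 515 nm. GI50 is the concentration giving a 50% reduction in net protein increase versus control.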

SF-268 = experiment: Growth inhibition of human SF268 cells incubated for 48 hrs by sulforhodamine B assay; conditions: SF-268, 48 h; method in brief: as §1
SF-295 = experiment: Growth inhibition of human SF295 cells incubated for 48 hrs by sulforhodamine B assay; conditions: SF-295, 48 h; method in brief: as §1
SF-539 = experiment: Growth inhibition of human SF539 cells incubated for 48 hrs by sulforhodamine B assay; conditions: SF-539, 48 h; method in brief: as §1
SNB-19 = experiment: Growth inhibition of human SNB19 cells incubated for 48 hrs by sulforhodamine B assay; conditions: SNB-19, 48 h; method in brief: as §2
U-251 = experiment: Growth inhibition of human U251 cells incubated for 48 hrs by sulforhodamine B assay; conditions: U-251, 48 h; method in brief: as §2
LOX IMVI = experiment: Growth inhibition of human LOXIMVI cells incubated for 48 hrs by sulforhodamine B assay; method in brief: as §1
Malme-3M = experiment: Growth inhibition of human MALME-3M cells incubated for 48 hrs by sulforhodamine B assay; method in brief: as §1
SK-MEL-28 = experiment: Growth inhibition of human SK-MEL-28 cells incubated for 48 hrs by sulforhodamine B assay; conditions: SK-MEL-28, 48 h; method in brief: as §1
UACC-257 = experiment: Growth inhibition of human UACC257 cells incubated for 48 hrs by sulforhodamine B assay; conditions: UACC-257, 48 h; method in brief: as §2
UACC-62 = experiment: Growth inhibition of human UACC62 cells incubated for 48 hrs by sulforhodamine B assay; conditions: UACC-62, 48 h; method in brief: as §2
OVCAR-5 = experiment: Growth inhibition of human OVCAR5 cells incubated for 48 hrs by sulforhodamine B assay; conditions: OVCAR-5, 48 h; method in brief: as §1
OVCAR-8 = experiment: Growth inhibition of human OVCAR8 cells incubated for 48 hrs by sulforhodamine B assay; conditions: OVCAR-8, 48 h; method in brief: as §1
NCI/ADR-RES = experiment: Growth inhibition of human NCI/ADR-RES cells incubated for 48 hrs by sulforhodamine B assay; method in brief: as §1
SK-OV-3 = experiment: Growth inhibition of human SKOV3 cells incubated for 48 hrs by sulforhodamine B assay; conditions: SK-OV-3, 48 h; method in brief: as §1
A498 = experiment: Growth inhibition of human A498 cells incubated for 48 hrs by sulforhodamine B assay; conditions: A498, 48 h; method in brief: as §1
RXF 393 = experiment: Growth inhibition of human RXF393 cells incubated for 48 hrs by sulforhodamine B assay; conditions: RXF 393, 48 h; method in brief: as §1
SN12C = experiment: Growth inhibition of human SN12C cells incubated for 48 hrs by sulforhodamine B assay; method in brief: as §1
UO-31 = experiment: Growth inhibition of human UO31 cells incubated for 48 hrs by sulforhodamine B assay; conditions: UO-31, 48 h; method in brief: as §2
MCF7 = experiment: Growth inhibition of human MCF7 cells incubated for 48 hrs by sulforhodamine B assay; conditions: MCF7, 48 h; method in brief: as §1
[1] = Cytotoxicity against human M9-ENL1 cells assessed as reduction in cell viability by trypan blue staining-based assay
Method in brief: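 M9-ENL1 AML cells (MLL-ENL-transduced human blood cells) plated at 10^6 cells/mL in alpha-MEM with 5% human plasma, 20% FBS, SCF, IL-3, IL-7 and FLT3. Drug diluted from DMSO stock into PBS, final DMSO ≤0.5%. After 24 h exposure, dead cells assessed by trypan blue and by flow cytometry (Annexin V/PI or Annexin V/7-AAD). Viability normalized to vehicle; EC50 from dose-response curves; triplicate.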

## C=C1C(=O)O[C@@H]2[C@H]3O[C@]3(C)CC/C=C(/COC(=O)c3cc4ccccc4o3)CC[C@@H]12
CCRF-CEM
  GI50: 330 nM
HL-60(TB)
  GI50: 1220 nM
K562
  GI50: 1150 nM
MOLT-4
  GI50: 1770 nM
RPMI-8226
  GI50: 710 nM
A549
  GI50: 2910 nM
HOP-92
  GI50: 1440 nM
NCI-H226
  GI50: 1740 nM
NCI-H23
  GI50: 1980 nM
NCI-H322M
  GI50: 5520 nM
NCI-H460
  GI50: 2000 nM
HCC 2998
  GI50: 2470 nM
HCT-116
  GI50: 320 nM
HCT-15
  GI50: 1070 nM
HT-29
  GI50: 820 nM
KM12
  GI50: 2020 nM
SW-620
  GI50: 660 nM
SF-268
  GI50: 1560 nM
SF-295
  GI50: 5900 nM
SF-539
  GI50: 1450 nM
SNB-19
  GI50: 3160 nM
U-251
  GI50: 1630 nM
LOX IMVI
  GI50: 1420 nM
Malme-3M
  GI50: 1660 nM
SK-MEL-28
  GI50: 1750 nM
UACC-257
  GI50: 1520 nM
UACC-62
  GI50: 1680 nM
OVCAR-5
  GI50: 1880 nM
OVCAR-8
  GI50: 2430 nM
NCI/ADR-RES
  GI50: 2590 nM
SK-OV-3
  GI50: 16700 nM
A498
  GI50: 12900 nM
RXF 393
  GI50: 1430 nM
SN12C
  GI50: 1780 nM
UO-31
  GI50: 1460 nM
MCF7
  GI50: 390 nM
[1]
  pEC50: 5.54

## CN(C)CC1C(=O)O[C@@H]2[C@H]3O[C@]3(C)CC/C=C(/COC(=O)c3cc4ccccc4[nH]3)CC[C@@H]12.O=C(O)/C=C/C(=O)O (some centres undefined)
CCRF-CEM
  GI50: 320 nM
HL-60(TB)
  GI50: 240 nM
K562
  GI50: 630 nM
MOLT-4
  GI50: 1510 nM
RPMI-8226
  GI50: 280 nM
A549
  GI50: 2440 nM
HOP-92
  GI50: 1400 nM
NCI-H226
  GI50: 1980 nM
NCI-H23
  GI50: 1960 nM
NCI-H322M
  GI50: 10800 nM
NCI-H460
  GI50: 5850 nM
HCC 2998
  GI50: 1720 nM
HCT-116
  GI50: 290 nM
HCT-15
  GI50: 290 nM
HT-29
  GI50: 430 nM
KM12
  GI50: 2240 nM
SW-620
  GI50: 1700 nM
SF-268
  GI50: 1480 nM
SF-295
  GI50: 3950 nM
SF-539
  GI50: 2510 nM
SNB-19
  GI50: 11900 nM
U-251
  GI50: 2610 nM
LOX IMVI
  GI50: 170 nM
Malme-3M
  GI50: 2010 nM
SK-MEL-28
  GI50: 2210 nM
UACC-257
  GI50: 1470 nM
UACC-62
  GI50: 1650 nM
OVCAR-5
  GI50: 2380 nM
OVCAR-8
  GI50: 1680 nM
NCI/ADR-RES
  GI50: 1420 nM
SK-OV-3
  GI50: 2190 nM
A498
  GI50: 13100 nM
RXF 393
  GI50: 1140 nM
SN12C
  GI50: 2210 nM
UO-31
  GI50: 520 nM
MCF7
  GI50: 610 nM
[1]
  pEC50: 5.55
